In assay [1] the test system is HMLE_shECad viability, CellTiter-Glo luminescence, 72 h. Kind of assay: growth inhibition of breast cancer stem-like cells, dose response, cell-based, HMLE_shECad, CellTiter-Glo luminescence, dry powder, set 6 (AID 504667). In short, it runs like this:
(§1)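 test system = HMLE_shECad cells, stable E-cadherin knockdown, EMT-induced, CSC-like | amount = 2000 HMLE_shECad cells per well | medium = serum-free CSC medium for cell seeding and exposure | doses = compound added as 100 nL by pin transfer | incubation = ≥4 h cell attachment, ~72 h compound exposure | detection = CellTiter-Glo luminescence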
For orientation: Cellular ATP, detected with luciferase, serves as a proxy for viable cell number.

Assay in assay [2]: as above
The settings on record: HMLE_shECad viability, CellTiter-Glo luminescence, 72 h. In short, it runs like this: as §1

Structures are written as SMILES. Values joined by “and” are separate entries in the source; they are usually repeats but may differ in a detail not shown here. Equal entries are not always repeated. Inconclusive results are not listed. Active and inactive are the calls of the source.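 How the source made its calls: active means signal drops with a fitted half-maximal dose within ten times the top tested dose, in every replicate test; inconclusive means replicate tests disagree, or flat partial drop, or poor fit; inactive means the rest, including effects in the wrong direction.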

Regarding `CC(C)c1ccc(/C=C/C(=O)NC2=NCCS2)cc1`, the AC50 in assay [1] was 3.23 µM.

As to `Cc1csc(NC(=O)c2ccoc2COc2ccccc2)n1`, the AC50 in assay [1] was 16.6 µM.

Turning to `Cc1csc(NC(=O)c2ccc(COC3CCCCC3)o2)n1`, in assay [1], the AC50 was 13.6 µM.

On to `N#Cc1csc(NC(=O)c2ccc(COc3ccccc3)o2)n1`, for which, in assay [1], the AC50 was 13.7 µM.

With `Cc1csc(NC(=O)c2ccc(COc3cccc(Oc4ccccc4)c3)o2)n1`, the AC50 in assay [1] was 0.388 µM.

Regarding `Cc1cc(Br)ccc1OCC(=O)N/N=C/c1ccc[nH]1`, the AC50 in assay [1] is 3.22 µM.

Regarding `Cc1csc(NC(=O)c2ccc(COc3ccccc3F)o2)n1`, the AC50 in assay [1] was 0.007 µM.

Turning to `Cc1cc(C)c(OCC(=O)N/N=C/c2ccc[nH]2)c(C)c1`, the AC50 in assay [1] was 4.45 µM.

`CC(C)c1ccc(/C=C/C(=O)N(C)C2=NCCS2)cc1`: in assay [1], the AC50 was 20.9 µM.

As to `COc1ccc(OC)c2sc(NC(=O)c3ccc(COc4ccccc4)o3)nc12`, the activity change, negative = inhibition in assay [2] (at 30 µM (top of the series)) was -5.85% (inactive).

Regarding `Cc1csc(NC(=O)c2ccc(COc3cccc(S(C)(=O)=O)c3)o2)n1`, in assay [2] (at 19.5 µM (top of the series)), the activity change, negative = inhibition was -5.39% (inactive).

Turning to `Cc1csc(NC(=O)c2ccc(CCc3ccccc3)o2)n1`, in assay [1], the AC50 is 0.794 µM.

In the case of `Cc1csc(NC(=O)c2coc(COc3ccccc3)c2)n1`, the concentration at half-maximal activity (AC50) in assay [1] was 1.27 µM.

For `Cc1csc(NC(=O)c2ccc(COc3ccccc3S(C)(=O)=O)o2)n1`, in assay [1], the AC50 is 20.9 µM.

In the case of `Cc1csc(NC(=O)c2ccc(COc3cccc(F)c3)o2)n1`, the AC50 in assay [1] is 3.25 µM.

For the compound `CCc1ccc(/C=C/C(=O)NC2=NCCS2)cc1`, the AC50 in assay [1] is 2.33 µM.

Consider `CCN(CC)C(=O)c1ccc(COc2ccccc2)o1`, for which the activity change, negative = inhibition in assay [2] (at 19.5 µM (top of the series)) is -1.82% (inactive).

For `Cc1ccc(OCc2ccc(C(=O)Nc3nc(C)cs3)o2)cc1`, the AC50 in assay [1] is 2.04 µM.

As for `O=C(Nc1nc(C(F)(F)F)cs1)c1ccc(COc2ccccc2)o1`, the AC50 in assay [1] was 13.8 µM.

Take `CC(C)Cc1ccc(/C=C/C(=O)NC2=NCCS2)cc1`: in assay [1], the AC50 is 0.386 µM.

Take `Cc1cccc(OCc2ccc(C(=O)Nc3nc(C)cs3)o2)c1`: the AC50 in assay [1] was 0.123 µM and 0.596 µM.

Consider `CC(C)c1ccc(/C=C/C(=O)Nc2nc3ccccc3s2)cc1`, for which, in assay [2] (at 19.5 µM (top of the series)), the activity change, negative = inhibition was -8.38% (inactive).

As to `Cc1csc(NC(=O)c2ccc(CNc3ccccc3)o2)n1`, the AC50 in assay [1] was 0.38 µM.

Regarding `Cc1csc(NC(=O)c2ccc(COC(C)(C)C)o2)n1`, in assay [2] (at 19.5 µM (top of the series)), the activity change, negative = inhibition is -7.02% (inactive).

As to `C/C(=C\C(=O)NC1=NCCS1)c1ccc(CC(C)C)cc1`, the activity change, negative = inhibition in assay [2] (at 19.5 µM (top of the series)) was -2.19% (inactive).

Take `Cc1csc(NC(=O)c2ccc(COc3ccccc3)o2)n1`: the AC50 in assay [1] was 1.05 µM.

As to `COc1cccc(OCc2ccc(C(=O)Nc3nc(C)cs3)o2)c1`, the AC50 in assay [1] is 0.223 µM.

Consider `O=C(Nc1nncs1)c1ccc(COc2ccccc2)o1`, for which the activity change, negative = inhibition in assay [2] (at 19.5 µM (top of the series)) is -0.185% (inactive).

For `Cc1csc(NC(=O)c2ccc(COC3CCCC3)o2)n1`, the AC50 in assay [1] is 28.3 µM.

With `O=C(COc1ccc(Cl)cc1Cl)N/N=C/c1ccc[nH]1`, the AC50 in assay [1] is 3.8 µM.

Take `COc1ccc(Cl)c(OCc2ccc(C(=O)Nc3nc(C)cs3)o2)c1`: the half-maximal activity concentration (AC50) in assay [1] is 0.08 µM.

With `Cc1csc(NC(=O)c2ccc(CNc3ccccn3)o2)n1`, the AC50 in assay [1] was 7.55 µM.

In the case of `COc1ccc2nc(NC(=O)c3ccc(COc4ccccc4)o3)sc2c1`, the activity change, negative = inhibition in assay [2] (at 30 µM (top of the series)) is -14.7% (inactive).

Regarding `COc1ccc(OCc2ccc(C(=O)Nc3nc(C)cs3)o2)c(F)c1`, the concentration at half-maximal activity (AC50) in assay [1] is 3.35 µM.

For the compound `Cc1csc(NC(=O)c2ccc(COc3cc(Cl)ccc3Cl)o2)n1`, the AC50 in assay [1] is 0.024 µM.

`CC(C)c1ccc(/C=C/C(=O)Nc2cncs2)cc1`: in assay [1], the AC50 was 6.44 µM.

As for `Cc1ccc2cc(C(=O)NC3=NCCS3)n(C)c2c1`, the activity change, negative = inhibition in assay [2] (at 30 µM (top of the series)) is -5.01% (inactive).

For the compound `Cc1csc(NC(=O)c2ccc(COc3cccc(OC(F)(F)F)c3)o2)n1`, the AC50 in assay [1] was 0.162 µM.

`COCc1ccc(C(=O)Nc2nc(C)cs2)o1`: the activity change, negative = inhibition in assay [2] (at 19.5 µM (top of the series)) is -7.05% (inactive).

For the compound `Cc1csc(NCc2ccc(COc3ccccc3)o2)n1`, the AC50 in assay [1] was 28.8 µM.

On to `COc1ccc(/C=C/C(=O)NC2=NCCS2)c(OC)c1`, for which, in assay [1], the AC50 is 10.4 µM.

Regarding `CCOc1cccc(OCc2ccc(C(=O)Nc3nc(C)cs3)o2)c1`, the AC50 in assay [1] was 0.896 µM.

Regarding `O=C(Nc1nc2cc(F)ccc2s1)c1ccc(COc2ccccc2)o1`, in assay [2] (at 30 µM (top of the series)), the activity change, negative = inhibition is -21.2% (inactive).

On to `O=C(COc1c(Cl)cc(Cl)cc1Cl)N/N=C/c1ccc[nH]1`, for which, in assay [1], the AC50 was 1.51 µM.

Take `CC(C)NC(=O)c1ccc(COc2ccccc2)o1`: in assay [2] (at 19.5 µM (top of the series)), the activity change, negative = inhibition was -15.6% (inactive).

Consider `Cc1csc(NC(=O)c2ccc(COc3cccc(Cl)c3)o2)n1`, for which the AC50 in assay [1] is 0.5 µM.

On to `Cc1csc(NC(=O)c2ccc(COc3ccccn3)o2)n1`, for which the AC50 in assay [1] is 9.4 µM.

With `CNC(=O)c1csc(NC(=O)c2ccc(COc3ccccc3)o2)n1`, the activity change, negative = inhibition in assay [2] (at 19.5 µM (top of the series)) was -0.72% (inactive).

In the case of `Cc1csc(NC(=O)c2cocc2COc2ccccc2)n1`, the activity change, negative = inhibition in assay [2] (at 30 µM (top of the series)) is -3.35% (inactive).

For the compound `Cc1csc(NC(=O)c2ccc(COCc3ccccc3)o2)n1`, in assay [1], the AC50 is 4.92 µM.

Turning to `N#Cc1ccc(/C=C/C(=O)NC2=NCCS2)cc1`, the AC50 in assay [1] is 24.6 µM.

A word on the AC50: it is the concentration at which the activity in the assay is half-maximal.

Values taken from PubChem BioAssay AID504667 (Broad Institute, 2011).
